Laboratory results published in ChEMBL document CHEMBL3862013 (Bioorg Med Chem, 2016).

How the values were obtained:
[1] = tested on: Human immunodeficiency virus 1; assay: Antiviral activity against ENV pseudotyped HIV1 subtype D QD435.100M.ENV.B5; type: functional; conditions: Human immunodeficiency virus 1, subtype D QD435.100M.ENV.B5
[2] = tested on: Human immunodeficiency virus 1; assay: Antiviral activity against ENV pseudotyped HIV1 subtype C ZM233M.PB6; type: functional; conditions: Human immunodeficiency virus 1, subtype C ZM233M.PB6
[3] = tested on: Vesicular stomatitis virus; assay: Antiviral activity against G-glycoprotein expressing VSV; type: functional
[4] = tested on: Human immunodeficiency virus 1; assay: Inhibition of CD4-dependent CXCR4-tropic HIV1 3B cell to cell transmission using Ghost X4/R5 cells as target cells and H9 as effector cells assessed as p24 release incubated for 4 hrs by sandwich ELISA method; type: functional; conditions: Human immunodeficiency virus 1, 3B
[5] = Inhibition of HIV1 HXB2 Env-mediated cell-cell fusion using MAGI-CCR5 as target cells and HL2/3 as effector cells preincubated with target cells for 1 hr followed by effector cells addition measured after 24 hrs by beta-galactosidase reporter gene assay; conditions: Human immunodeficiency virus 1, HXB2
[6] = tested on: Human immunodeficiency virus 1; assay: Antiviral activity against ENV pseudotyped HIV1 subtype A/E AA058; type: functional; conditions: Human immunodeficiency virus 1, subtype A/E AA058
[7] = Cytotoxicity against human MT2 cells after 4 days by XTT assay; type: toxicity, cell-based; conditions: mt2, 96 h
Summary of the method: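 Run in parallel with the antiviral assay. Graded compound added to an equal volume of MT-2 cells (10^5 cells/ml) and incubated 4 days. XTT added, and soluble formazan read at 450 nm after 4 hours.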

[8] = tested on: Human immunodeficiency virus 1; assay: Antiviral activity against HIV1 3B assessed as inhibition of multi-cycle viral infection in human MT2 cells by measuring p24 production preincubated for 30 mins followed by addition of cells measured after 4 days by sandwich ELISA; type: functional, cell-based
Summary of the method: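 Overnight at 37 °C, then supernatant replaced with fresh medium. Day 4 post-infection, supernatants mixed with equal volume 5% Triton X-100 and p24 measured by sandwich ELISA. IC50 derived from percent inhibition of p24 production; mean ± SD.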

[9] = tested on: Human immunodeficiency virus 1; assay: Antiviral activity against ENV pseudotyped HIV1 PRHPA4259 clone 7; type: functional; conditions: Human immunodeficiency virus 1, PRHPA4259 clone 7
[10] = tested on: Human immunodeficiency virus 1; assay: Antiviral activity against ENV pseudotyped HIV1 subtype A/D QA790.204I.ENV.E2; type: functional; conditions: Human immunodeficiency virus 1, subtype A/D QA790.204I.ENV.E2
[11] = tested on: Human immunodeficiency virus 1; assay: Antiviral activity against ENV pseudotyped HIV1 subtype A/D QA790.204I.ENV.C8; type: functional; conditions: Human immunodeficiency virus 1, subtype A/D QA790.204I.ENV.C8
[12] = Cytotoxicity against human TZM-bl cells after 3 days by XTT assay; type: toxicity, cell-based; conditions: 72 h
Summary of the method: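 Graded compound concentrations added to an equal volume of TZM-bl cells (10^5/ml) and incubated 3 days. XTT added, then formazan read at 450 nm after 4 h. CC50 derived from percent cytotoxicity; mean ± SD.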

[13] = tested on: Human immunodeficiency virus 1; assay: Antiviral activity against X4 tropic HIV1 HXB2 assessed as inhibition of single cycle viral infection in human TZM-bl cells preincubated for 30 mins followed by addition of cells measured after 3 days by luciferase reporter gene assay; type: functional, cell-based
[14] = tested on: Human immunodeficiency virus 1; assay: Inhibition of CD4-dependent CCR5-tropic HIV1 ADA cell to cell transmission using Ghost X4/R5 cells as target cells and MOLT4 as effector cells assessed as p24 release incubated for 4 hrs by sandwich ELISA method; type: functional, cell-based; conditions: Human immunodeficiency virus 1, ADA, MOLT-4, 4 h
[15] = Human immunodeficiency virus 1, 3B, MT2
[16] = Human immunodeficiency virus 1, HXB2, TZM-bl

Compound | CC50 [7] [µM] | IC50 [8, 15] [µM] | CC50 [12] [µM] | IC50 [13, 16] [µM] | further results
Cc1nc([C@H](NC(=O)c2ccc(-c3ccc(Cl)cc3)[nH]2)[C@@H]2CCCCN2)sc1CO | 24.8 | 0.85 | 23.6 | – | IC50 [1]: 1.6 µM; IC50 [2]: 1.7 µM; IC50 [3]: 7.1 µM; IC50 [4]: 8.8 µM; IC50 [5]: 8.9 µM; IC50 [6]: 4.4 µM; IC50 [9]: 1.4 µM; IC50 [10]: 0.71 µM; IC50 [11]: 1.5 µM
Cc1ccc(-c2ccc(C(=O)N[C@H](CN)c3nc(C)c(CO)s3)[nH]2)cc1F | 24.3 | 0.65 | 26.2 | 1.1 | –
Cc1ccc(-c2ccc(C(=O)N[C@H](c3nc(C)c(CCO)s3)[C@@H]3CCCCN3)[nH]2)cc1F | 29.7 | 6.1 | 28.8 | 10.6 | –
Cc1nc([C@@H](NC(=O)c2ccc(-c3ccc(Cl)c(F)c3)[nH]2)[C@@H]2CCCCN2)sc1CCO | 16.9 | 3.4 | 16.1 | 7.5 | –
Cc1nc([C@H](NC(=O)c2ccc(-c3ccc(Cl)c(F)c3)[nH]2)[C@@H]2CCCCN2)sc1CCCO | 12.6 | 4.5 | 8.2 | 5.1 | –
Cc1ccc(-c2ccc(C(=O)N[C@@H](c3nc(C)c(CO)s3)[C@@H]3CCCCN3)[nH]2)cc1F | 28.2 | 1.6 | 19.2 | 3.8 | –
Cc1nc([C@@H](NC(=O)c2ccc(-c3ccc(Cl)cc3)[nH]2)[C@@H]2CCCCN2)sc1CCO | 26.8 | 2 | 17.3 | 8.9 | –
Cc1nc([C@@H](NC(=O)c2ccc(-c3ccc(Cl)c(F)c3)[nH]2)[C@H]2CCCCN2)sc1CO | 17.2 | 1.6 | 15.2 | 3 | –
Cc1ccc(-c2ccc(C(=O)N[C@@H](c3nc(C)c(CCCO)s3)[C@@H]3CCCCN3)[nH]2)cc1F | 20.6 | 7.4 | 17 | 7.9 | –
Cc1nc([C@@H](CN)NC(=O)c2ccc(-c3ccc(Cl)c(F)c3)[nH]2)sc1CO | 22.7 | – | 26 | – | –
Cc1nc([C@H](NC(=O)c2ccc(-c3ccc(Cl)cc3)[nH]2)[C@@H]2CCCCN2)sc1CCCO | 19 | 5.8 | 13.7 | 7.6 | –
Cc1nc([C@@H](CN)NC(=O)c2ccc(-c3ccc(Cl)cc3)[nH]2)sc1CO | 28.2 | – | 34.1 | – | –
Cc1nc([C@H](CN)NC(=O)c2ccc(-c3ccc(Cl)cc3)[nH]2)sc1CO | 25.8 | – | 33.6 | – | IC50 [5]: 11.9 µM; IC50 [14]: 30 µM
Cc1nc([C@H](CN)NC(=O)c2ccc(-c3ccc(Cl)c(F)c3)[nH]2)sc1CO | 30.5 | – | 40.5 | – | IC50 [5]: 15.2 µM
Cc1ccc(-c2ccc(C(=O)N[C@@H](CN)c3nc(C)c(CO)s3)[nH]2)cc1F | 31.6 | 0.91 | 35 | 1.7 | –
Cc1ccc(-c2ccc(C(=O)N[C@@H](c3nc(C)c(CCO)s3)[C@@H]3CCCCN3)[nH]2)cc1F | 21.2 | 3 | 15.3 | 6.3 | –
Cc1nc([C@H](NC(=O)c2ccc(-c3ccc(Cl)c(F)c3)[nH]2)[C@@H]2CCCCN2)sc1CCO | 16.8 | 2.9 | 15.1 | 8 | –
Cc1ccc(-c2ccc(C(=O)N[C@H](c3nc(C)c(CO)s3)[C@@H]3CCCCN3)[nH]2)cc1F | 16.1 | 3 | 18 | 2.7 | –
Cc1nc([C@H](NC(=O)c2ccc(-c3ccc(Cl)c(F)c3)[nH]2)[C@H]2CCCCN2)sc1CO | 26 | 2.6 | 17.4 | 3.2 | –
Cc1nc([C@H](NC(=O)c2ccc(-c3ccc(Cl)cc3)[nH]2)[C@@H]2CCCCN2)sc1CCO | 21 | 4.6 | 15.4 | 5.7 | –
Cc1nc(C(NC(=O)c2ccc(-c3ccc(Cl)cc3)[nH]2)C2CCCCN2)[nH]c1CO (stereo in doubt; 35A) | – | 10.2 | 30 | 14.1 | CC50 ([7]; 96 h): 36.6 µM
Cc1nc(C(NC(=O)c2ccc(-c3ccc(Cl)cc3)[nH]2)C2CCCCN2)[nH]c1CO (stereo in doubt; 35B) | – | – | 33.8 | – | CC50 ([7]; 96 h): 45.2 µM; IC50 ([13]; tzm-bl): 15.8 µM; IC50 ([8]; mt2): 18 µM
Cc1nc(C(NC(=O)c2ccc(-c3ccc(Cl)c(F)c3)[nH]2)C2CCCCN2)[nH]c1CO (stereo in doubt; 36A) | – | – | 26.7 | 8.8 | CC50 ([7]; 96 h): 31.1 µM; IC50 ([8]; mt2): 10.6 µM
Cc1nc(C(NC(=O)c2ccc(-c3ccc(Cl)c(F)c3)[nH]2)C2CCCCN2)[nH]c1CO (stereo in doubt; 36B) | – | – | 30.7 | – | CC50 ([7]; 96 h): 36.4 µM; IC50 ([13]; tzm-bl): 16 µM; IC50 ([8]; mt2): 22.8 µM
Cc1ccc(-c2ccc(C(=O)NC(c3nc(C)c(CO)[nH]3)C3CCCCN3)[nH]2)cc1F (stereo in doubt; 37A) | – | 12.9 | 33.3 | 9.4 | CC50 ([7]; 96 h): 28.4 µM
Cc1ccc(-c2ccc(C(=O)NC(c3nc(C)c(CO)[nH]3)C3CCCCN3)[nH]2)cc1F (stereo in doubt; 37B) | – | – | 34.5 | – | CC50 ([7]; 96 h): 37.1 µM; IC50 ([13]; tzm-bl): 16.9 µM; IC50 ([8]; mt2): 22.3 µM
